# According to ChEMBL document CHEMBL3808334, “Synthesis and in vitro evaluation of novel triazine analogues as anticancer agents and their interaction studies with bovine serum albumin” (Eur J Med Chem, 2016):
# Key:
# Type in all cases: functional
# SK-MEL-28 = assay: Growth inhibition of human SK-MEL-28 cells assessed as cell growth at 10^-4 M incubated for 48 hrs by sulforhodamine B assay; conditions: SK-MEL-28, 48 h, read-out: Activity
# [1] = Growth inhibition of human SNB19 cells assessed as cell growth at 10^-4 M incubated for 48 hrs by sulforhodamine B assay; conditions: SNB-19, 48 h, read-out: Activity
# A549 = assay: Growth inhibition of human A549/ATCC cells assessed as cell growth at 10 uM incubated for 48 hrs by sulforhodamine B assay; conditions: A549, 48 h, read-out: Activity
# How it was run: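 One-dose screen at 10 µM final. Cells are plated at 5,000–40,000 per well according to doubling time and preincubated 24 h at 37 °C, 5% CO₂. Compound (DMSO stock diluted in medium with 50 µg/ml gentamicin) is then added for 48 h. Growth percent is read by sulforhodamine B staining, absorbance at 515 nm.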
# MDA-MB-435 = assay: Growth inhibition of human MDA-MB-435 cells assessed as cell growth at 10^-5 M incubated for 48 hrs by sulforhodamine B assay; conditions: MDA-MB-435, 48 h, read-out: Activity
# [2] = Growth inhibition of human OVCAR8 cells assessed as cell growth at 10 uM incubated for 48 hrs by sulforhodamine B assay; conditions: OVCAR-8, 48 h, read-out: Activity
# [3] = Growth inhibition of human SW620 cells incubated for 48 hrs by sulforhodamine B assay; conditions: SW-620, 48 h
# How it was run: (§1)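 Cells were plated at 5,000–40,000 per well according to doubling time and preincubated 24 h at 37 °C in 5% CO2; time-zero plates were then TCA-fixed. Five concentrations (10-fold or ½-log dilutions, DMSO stock) were incubated 48 h. Cells were TCA-fixed, stained with 0.4% SRB and read at 515 nm. GI50 was taken where [(Ti−Tz)/(C−Tz)]×100 = 50.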
# [4] = Growth inhibition of human UO31 cells incubated for 48 hrs by sulforhodamine B assay; conditions: UO-31, 48 h; how it was run: as §1
# [5] = Growth inhibition of human RXF393 cells assessed as cell growth at 10^-7 M incubated for 48 hrs by sulforhodamine B assay; conditions: RXF 393, 48 h, read-out: Activity
# [6] = Growth inhibition of human SF268 cells assessed as cell growth at 10^-7 M incubated for 48 hrs by sulforhodamine B assay; conditions: SF-268, 48 h, read-out: Activity
# NCI-H322M = assay: Growth inhibition of human NCI-H322M cells assessed as cell growth at 10 uM incubated for 48 hrs by sulforhodamine B assay; conditions: read-out: Activity
# NCI/ADR-RES = assay: Growth inhibition of human NCI/ADR-RES cells assessed as cell growth at 10 uM incubated for 48 hrs by sulforhodamine B assay; conditions: read-out: Activity
# NCI-H522 [7] = assay: Growth inhibition of human NCI-H522 cells assessed as cell growth at 10^-4 M incubated for 48 hrs by sulforhodamine B assay; conditions: NCI-H522, 48 h, read-out: Activity
# [8] = Growth inhibition of human SNB19 cells assessed as cell growth at 10^-5 M incubated for 48 hrs by sulforhodamine B assay; conditions: SNB-19, 48 h, read-out: Activity
# [9] = Growth inhibition of human MOLT4 cells incubated for 48 hrs by sulforhodamine B assay; conditions: MOLT-4, 48 h; how it was run: as §1
# M14 = assay: Growth inhibition of human M14 cells incubated for 48 hrs by sulforhodamine B assay; conditions: M14, 48 h; how it was run: as §1
# [10] = Growth inhibition of human OVCAR3 cells assessed as cell growth at 10^-4 M incubated for 48 hrs by sulforhodamine B assay; conditions: OVCAR-3, 48 h, read-out: Activity
# SN12C = assay: Growth inhibition of human SN12C cells assessed as cell growth at 10^-7 M incubated for 48 hrs by sulforhodamine B assay; conditions: read-out: Activity
# EKVX = assay: Growth inhibition of human EKVX cells assessed as cell growth at 10^-7 M incubated for 48 hrs by sulforhodamine B assay; conditions: read-out: Activity
# How it was run: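 Cells seeded at 5,000–40,000/well according to doubling time and preincubated 24 h at 37 °C, 5% CO2. Time-zero plates were TCA-fixed. DMSO concentrate was diluted in medium with 50 µg/ml gentamicin to give five concentrations (10-fold or ½ log steps), then exposed 48 h. Cells were TCA-fixed, stained with 0.4% SRB and read at 515 nm. Percent growth was taken against time-zero and control; GI50, TGI and LC50 derived.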
# NCI-H226 = assay: Growth inhibition of human NCI-H226 cells incubated for 48 hrs by sulforhodamine B assay; conditions: NCI-H226, 48 h; how it was run: as §1
# K562 = assay: Growth inhibition of human K562 cells assessed as cell growth at 10^-5 M incubated for 48 hrs by sulforhodamine B assay; conditions: K562, 48 h, read-out: Activity
# [11] = Growth inhibition of human LOXIMVI cells incubated for 48 hrs by sulforhodamine B assay; conditions: LOX IMVI; how it was run: as §1
# [12] = Growth inhibition of human SKOV3 cells assessed as cell growth at 10^-7 M incubated for 48 hrs by sulforhodamine B assay; conditions: SK-OV-3, 48 h, read-out: Activity
# [13] = Growth inhibition of human Hs 578T cells assessed as cell growth at 10 uM incubated for 48 hrs by sulforhodamine B assay; conditions: read-out: Activity
# NCI-H522 [14] = assay: Growth inhibition of human NCI-H522 cells incubated for 48 hrs by sulforhodamine B assay; conditions: NCI-H522, 48 h; how it was run: as §1
# [15] = read-out: LC50 (the source's name)
# [16] = read-out: pLC50 (the source's name) (converted)
compound,measurement,setting,value
Fc1ccc(-c2nc(Nc3ccc(-c4nc5ccccc5[nH]4)cc3)nc(N3CCOCC3)n2)cc1,growth at 100 µM,SK-MEL-28,-36%
same,growth at 100 µM,[1],4%
same,growth at 10 µM,A549,11.2%
same,growth at 10 µM,MDA-MB-435,-62%
same,growth at 10 µM,[2],39.2%
same,GI50,[3]; read-out: GI50,2190 nM
same,CC50,[3]; [15],> 100000 nM
same,TGI,[3]; read-out: TGI,4800 nM
same,GI50,[3]; read-out: pGI50 (converted),2190 nM
same,CC50,[3]; [16],> 100000 nM
same,TGI,[3]; read-out: pTGI (converted),4790 nM
same,LC50,[4],> 100000 nM
same,GI50,[4]; read-out: GI50,2160 nM
same,TGI,[4]; read-out: TGI,5640 nM
same,GI50,[4]; read-out: pGI50 (converted),2140 nM
same,CC50,[4]; [16],> 100000 nM
same,TGI,[4]; read-out: pTGI (converted),5620 nM
same,growth at 0.1 µM,[5],100%
same,growth at 0.1 µM,[6],96%
same,growth at 10 µM,NCI-H322M,27%
same,growth at 10 µM,NCI/ADR-RES,34.2%
same,growth at 100 µM,NCI-H522 [7],-31%
same,growth at 10 µM,[8],15%
same,GI50,[9]; read-out: GI50,2150 nM
same,CC50,[9]; [15],> 100000 nM
same,TGI,[9]; read-out: TGI,6130 nM
same,GI50,[9]; read-out: pGI50 (converted),2140 nM
same,CC50,[9]; [16],> 100000 nM
same,TGI,[9]; read-out: pTGI (converted),6170 nM
same,GI50,M14; read-out: GI50,1940 nM
same,CC50,M14; [15],8370 nM
same,TGI,M14; read-out: TGI,4030 nM
same,GI50,M14; read-out: pGI50 (converted),1950 nM
same,CC50,M14; [16],8320 nM
same,TGI,M14; read-out: pTGI (converted),4070 nM
same,growth at 100 µM,[10],-45%
same,growth at 0.1 µM,SN12C,90%
same,growth at 0.1 µM,EKVX,91%
same,GI50,NCI-H226; read-out: GI50,3320 nM
same,CC50,NCI-H226; [15],> 100000 nM
same,TGI,NCI-H226; read-out: TGI,8600 nM
same,GI50,NCI-H226; read-out: pGI50 (converted),3310 nM
same,CC50,NCI-H226; [16],> 100000 nM
same,TGI,NCI-H226; read-out: pTGI (converted),8510 nM
same,growth at 10 µM,K562,-31%
same,GI50,[11]; read-out: GI50,1780 nM
same,TGI,[11]; read-out: TGI,3590 nM
same,GI50,[11]; read-out: pGI50 (converted),1780 nM
same,TGI,[11]; read-out: pTGI (converted),3630 nM
same,growth at 0.1 µM,[12],98%
same,growth at 10 µM,[13],-11.9%
same,GI50,NCI-H522 [14]; read-out: GI50,2360 nM
same,CC50,NCI-H522 [14]; [15],> 100000 nM
same,TGI,NCI-H522 [14]; read-out: TGI,5850 nM
same,GI50,NCI-H522 [14]; read-out: pGI50 (converted),2340 nM
same,CC50,NCI-H522 [14]; [16],> 100000 nM
same,TGI,NCI-H522 [14]; read-out: pTGI (converted),5890 nM
Clc1ccc(-c2nc(Nc3ccc(-c4nc5ccccc5[nH]4)cc3)nc(N3CCOCC3)n2)cc1,growth at 100 µM,SK-MEL-28,-24%
same,growth at 100 µM,[1],1%
same,growth at 10 µM,A549,-75.2%
same,growth at 10 µM,MDA-MB-435,-98%
same,growth at 10 µM,[2],-73.8%
same,GI50,[3]; read-out: GI50,186 nM
same,CC50,[3]; [15],742 nM
same,TGI,[3]; read-out: TGI,372 nM
same,GI50,[3]; read-out: pGI50 (converted),186 nM
same,CC50,[3]; [16],741 nM
same,TGI,[3]; read-out: pTGI (converted),372 nM
same,GI50,[4]; read-out: GI50,1510 nM
same,TGI,[4]; read-out: TGI,3030 nM
same,GI50,[4]; read-out: pGI50 (converted),1510 nM
same,TGI,[4]; read-out: pTGI (converted),3020 nM
same,growth at 0.1 µM,[5],106%
same,growth at 0.1 µM,[6],96%
same,growth at 10 µM,NCI-H322M,-92.8%
same,growth at 10 µM,NCI/ADR-RES,-87.5%
same,growth at 100 µM,NCI-H522 [7],-41%
same,growth at 10 µM,[8],-70%
same,GI50,[9]; read-out: GI50,217 nM
same,TGI,[9]; read-out: TGI,573 nM
same,GI50,[9]; read-out: pGI50 (converted),219 nM
same,TGI,[9]; read-out: pTGI (converted),575 nM
same,GI50,M14; read-out: GI50,370 nM
same,TGI,M14; read-out: TGI,1480 nM
same,GI50,M14; read-out: pGI50 (converted),372 nM
same,TGI,M14; read-out: pTGI (converted),1480 nM
same,growth at 100 µM,[10],-71%
same,growth at 0.1 µM,SN12C,92%
same,growth at 0.1 µM,EKVX,87%
same,GI50,NCI-H226; read-out: GI50,2110 nM
same,TGI,NCI-H226; read-out: TGI,4440 nM
same,GI50,NCI-H226; read-out: pGI50 (converted),2090 nM
same,TGI,NCI-H226; read-out: pTGI (converted),4470 nM
same,growth at 10 µM,K562,-70%
same,GI50,[11]; read-out: GI50,189 nM
same,GI50,[11]; read-out: pGI50 (converted),191 nM
same,growth at 0.1 µM,[12],99%
same,growth at 10 µM,[13],-40.2%
same,GI50,NCI-H522 [14]; read-out: GI50,1500 nM
same,TGI,NCI-H522 [14]; read-out: TGI,3190 nM
same,GI50,NCI-H522 [14]; read-out: pGI50 (converted),1510 nM
same,TGI,NCI-H522 [14]; read-out: pTGI (converted),3160 nM
